pIC50: −log10 of the molar value.
Columns and labels:
[1] = Aqueous solubility of the compound in water by HPLC analysis; type: physicochemical
Method in brief: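 Solid mixed with water to make 2 mM, sonicated 15 min, centrifuged; supernatant diluted 2-fold, recentrifuged, analysed by C18 HPLC (acetonitrile/45 mM ammonium formate pH 3.5 gradient); peak area compared with DMSO standard.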

[2] = molecular target: PI3-kinase p110-delta/p85-alpha (Homo sapiens, UniProt O00329); experiment: Inhibition of recombinant PI3K p110delta/p85alpha (unknown origin) using phosphotidylinositol as susbstrate after 1 hr by thin layer paper chromatographic analysis in presence of [gamma-33P]ATP; type: protein-complex assay
[3] = Cytotoxicity against human NZB5 cells expressing wild type PI3K p110alpha assessed as growth inhibition after 5 days by [3H]-thymidine incorporation assay; type: functional, cell-based
Method in brief: (§1)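 NZB5 (medulloblastoma, wild-type p110α) and NZOV9 (ovarian endometrioid adenocarcinoma, Y1021C p110α) cells cultured with drug for 5 days; proliferation by [³H]-thymidine incorporation at end; IC50 as 50% inhibition versus controls, averaged over at least two determinations.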

[4] = molecular target: PI3-kinase p110-alpha/p85-alpha (Homo sapiens, UniProt P42336); experiment: Inhibition of recombinant PI3K p110alpha/p85alpha (unknown origin) using phosphotidylinositol as susbstrate after 1 hr by thin layer paper chromatographic analysis in presence of [gamma-33P]ATP; type: protein-complex assay
[5] = molecular target: PI3K p110 beta/p85 alpha (Homo sapiens, UniProt P42338); experiment: Inhibition of recombinant PI3K p110beta/p85alpha (unknown origin) using phosphotidylinositol as susbstrate after 1 hr by thin layer paper chromatographic analysis in presence of [gamma-33P]ATP; type: protein-complex assay
[6] = Cytotoxicity against human NZOV9 cells expressing PI3K p110alpha Y1021C mutant assessed as growth inhibition after 5 days by [3H]-thymidine incorporation assay; type: functional, cell-based; method in brief: as §1
[7] = system: Mus musculus; experiment: Toxicity in rag1-deficient mouse xenografted with human U87MG cells assessed as body weight loss at 60 mg/kg, ip qd after 14 days relative to control; type: organism-based, U-87MG ATCC; design: dose 60 mg/kg, route intraperitoneal; conditions: in vivo, 336 h
[8] = system: Mus musculus; experiment: Toxicity in rag1-deficient mouse xenografted with human U87MG cells assessed as mortality without preceding sings of toxicity at 60 mg/kg, ip qd after 14 days relative to control; type: organism-based, U-87MG ATCC; design: dose 60 mg/kg, route intraperitoneal; conditions: in vivo, 336 h
[9] = AUC (infinity) in C57 mouse at 10 mg/kg, ip; type: ADME, organism-based; design: dose 10 mg/kg, route intraperitoneal, time infinity; conditions: plasma
Method in brief: (§2)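 Male specific pathogen-free age-matched C57 mice; single 10 mg/kg i.p. dose in 10% EtOH; animals culled at multiple time points; blood by cardiac puncture into EDTA, plasma separated by centrifugation, protein precipitated in MeOH.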

[10] = Cmax in C57 mouse at 10 mg/kg, ip; type: ADME, organism-based; design: dose 10 mg/kg, route intraperitoneal; conditions: in vivo; method in brief: as §2
[11] = Antitumor activity against human U87MG cells xenografted in rag1-deficient mouse assessed as tumor growth inhibition at 60 mg/kg, ip qd measured after 7 days relative to control; conditions: U-87 MG, 168 h, read-out: TGI
[12] = molecular target: T1, Phosphatidylinositol 4,5-bisphosphate 3-kinase catalytic subunit alpha isoform (Homo sapiens, UniProt P42336, H1047R); experiment: Inhibition of PI3K p110alpha H1047R mutant in human HCT116 cells assessed as inhibition of AKT/PKB phosphorylation at Ser473 incubated for 15 mins prior to insulin stimulation measured after 5 mins by immunoblot analysis; type: cell-based, HCT-116
[13] = Half life in C57 mouse at 10 mg/kg, ip; type: ADME, organism-based; design: dose 10 mg/kg, route intraperitoneal; conditions: in vivo; method in brief: as §2
[14] = Tmax in C57 mouse at 10 mg/kg, ip; type: ADME, organism-based; design: dose 10 mg/kg, route intraperitoneal; conditions: in vivo; method in brief: as §2
[15] = molecular target: T1, Phosphatidylinositol 4,5-bisphosphate 3-kinase catalytic subunit alpha isoform; experiment: Inhibition of PI3K p110alpha H1047R mutant in human HCT116 cells assessed as inhibition of AKT/PKB phosphorylation at Thr308 incubated for 15 mins prior to insulin stimulation measured after 5 mins by immunoblot analysis; type: cell-based, HCT-116
[16] = Antitumor activity against human U87MG cells xenografted in rag1-deficient mouse assessed as tumor growth inhibition at 15 mg/kg, ip qd measured after 7 days relative to control; conditions: U-87 MG, 168 h, read-out: TGI
[17] = system: Mus musculus; experiment: Toxicity in rag1-deficient mouse xenografted with human U87MG cells assessed as body weight loss at 15 mg/kg, ip qd after 14 days relative to control; type: organism-based, U-87MG ATCC; design: dose 15 mg/kg, route intraperitoneal; conditions: in vivo, 336 h
[18] = system: Mus musculus; experiment: Toxicity in rag1-deficient mouse xenografted with human U87MG cells assessed as body weight loss at 40 mg/kg, ip qd after 14 days relative to control; type: organism-based, U-87MG ATCC; design: dose 40 mg/kg, route intraperitoneal; conditions: in vivo, 336 h
[19] = Antitumor activity against human U87MG cells xenografted in rag1-deficient mouse assessed as tumor growth inhibition at 40 mg/kg, ip qd measured after 7 days relative to control; conditions: U-87 MG, 168 h, read-out: TGI
[20] = system: Mus musculus; experiment: Toxicity in rag1-deficient mouse xenografted with human U87MG cells assessed as mortality at 40 mg/kg, ip qd after 14 days relative to control; type: organism-based, U-87MG ATCC; design: dose 40 mg/kg, route intraperitoneal; conditions: in vivo, 336 h
Method in brief: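 Female specific-pathogen-free Rag1−/− mice given 5 × 10⁶ U87MG cells s.c. in PBS on the right flank. Dosing started 3–4 weeks later, once tumors averaged about 8 mm. Drug was given i.p. daily for 14 days at 10 mL/kg as free base, in 10% DMSO, 15% Cremophor EL, 15% EtOH and 60% saline. Bodyweight and tumor volume were recorded every 2–3 days.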

Sequence of PI3K p110 beta/p85 alpha (P27986 whole entry): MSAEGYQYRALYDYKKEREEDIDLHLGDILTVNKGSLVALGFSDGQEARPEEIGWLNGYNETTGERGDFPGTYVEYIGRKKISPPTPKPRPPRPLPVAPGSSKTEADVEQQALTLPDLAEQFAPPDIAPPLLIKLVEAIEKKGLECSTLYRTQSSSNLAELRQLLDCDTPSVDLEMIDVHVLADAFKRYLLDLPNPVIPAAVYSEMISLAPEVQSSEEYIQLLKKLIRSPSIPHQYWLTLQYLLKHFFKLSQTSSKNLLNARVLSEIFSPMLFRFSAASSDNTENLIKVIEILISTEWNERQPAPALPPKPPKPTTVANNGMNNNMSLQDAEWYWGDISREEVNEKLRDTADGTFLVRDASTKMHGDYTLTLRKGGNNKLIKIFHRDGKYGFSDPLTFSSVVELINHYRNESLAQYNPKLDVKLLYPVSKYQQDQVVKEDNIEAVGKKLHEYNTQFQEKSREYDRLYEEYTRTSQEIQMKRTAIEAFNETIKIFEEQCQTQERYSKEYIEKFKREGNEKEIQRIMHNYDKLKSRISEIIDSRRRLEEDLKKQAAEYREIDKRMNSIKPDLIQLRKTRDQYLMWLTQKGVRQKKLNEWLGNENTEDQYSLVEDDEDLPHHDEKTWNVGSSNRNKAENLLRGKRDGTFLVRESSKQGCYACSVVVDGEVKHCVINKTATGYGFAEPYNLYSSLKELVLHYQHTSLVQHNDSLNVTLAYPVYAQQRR
Sequence of PI3K p110 beta/p85 alpha (P42338 whole entry): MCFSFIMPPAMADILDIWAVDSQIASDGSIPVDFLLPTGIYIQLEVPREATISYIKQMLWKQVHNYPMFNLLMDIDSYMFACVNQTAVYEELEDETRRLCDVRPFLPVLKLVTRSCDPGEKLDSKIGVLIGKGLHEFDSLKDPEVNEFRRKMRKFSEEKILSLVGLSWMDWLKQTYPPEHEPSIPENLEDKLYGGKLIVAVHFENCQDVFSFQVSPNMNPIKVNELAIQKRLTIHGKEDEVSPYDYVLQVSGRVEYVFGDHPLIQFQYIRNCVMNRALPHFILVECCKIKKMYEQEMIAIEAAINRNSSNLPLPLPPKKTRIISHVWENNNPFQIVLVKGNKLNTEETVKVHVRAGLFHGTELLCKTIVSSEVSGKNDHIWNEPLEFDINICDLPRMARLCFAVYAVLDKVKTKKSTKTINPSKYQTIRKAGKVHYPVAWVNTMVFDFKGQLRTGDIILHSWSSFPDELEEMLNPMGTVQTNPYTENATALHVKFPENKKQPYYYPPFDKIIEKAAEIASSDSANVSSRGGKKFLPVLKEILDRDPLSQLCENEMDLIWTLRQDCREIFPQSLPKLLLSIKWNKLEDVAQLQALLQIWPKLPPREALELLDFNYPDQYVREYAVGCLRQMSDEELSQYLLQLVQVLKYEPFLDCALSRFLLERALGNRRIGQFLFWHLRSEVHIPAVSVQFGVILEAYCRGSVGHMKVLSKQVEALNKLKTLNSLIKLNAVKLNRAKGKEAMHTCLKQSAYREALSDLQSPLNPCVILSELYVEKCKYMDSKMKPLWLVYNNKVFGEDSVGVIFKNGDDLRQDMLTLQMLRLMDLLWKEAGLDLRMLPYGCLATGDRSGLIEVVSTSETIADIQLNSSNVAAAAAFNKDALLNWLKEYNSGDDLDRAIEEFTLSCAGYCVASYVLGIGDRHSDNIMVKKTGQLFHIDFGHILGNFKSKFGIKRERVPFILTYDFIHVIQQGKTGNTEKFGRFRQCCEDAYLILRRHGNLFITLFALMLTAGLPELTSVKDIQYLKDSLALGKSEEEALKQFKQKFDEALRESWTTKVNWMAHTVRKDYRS
Sequence of PI3-kinase p110-delta/p85-alpha (P27986 whole entry): as the sequence (P27986 whole entry) above
Sequence of PI3-kinase p110-delta/p85-alpha (O00329 whole entry): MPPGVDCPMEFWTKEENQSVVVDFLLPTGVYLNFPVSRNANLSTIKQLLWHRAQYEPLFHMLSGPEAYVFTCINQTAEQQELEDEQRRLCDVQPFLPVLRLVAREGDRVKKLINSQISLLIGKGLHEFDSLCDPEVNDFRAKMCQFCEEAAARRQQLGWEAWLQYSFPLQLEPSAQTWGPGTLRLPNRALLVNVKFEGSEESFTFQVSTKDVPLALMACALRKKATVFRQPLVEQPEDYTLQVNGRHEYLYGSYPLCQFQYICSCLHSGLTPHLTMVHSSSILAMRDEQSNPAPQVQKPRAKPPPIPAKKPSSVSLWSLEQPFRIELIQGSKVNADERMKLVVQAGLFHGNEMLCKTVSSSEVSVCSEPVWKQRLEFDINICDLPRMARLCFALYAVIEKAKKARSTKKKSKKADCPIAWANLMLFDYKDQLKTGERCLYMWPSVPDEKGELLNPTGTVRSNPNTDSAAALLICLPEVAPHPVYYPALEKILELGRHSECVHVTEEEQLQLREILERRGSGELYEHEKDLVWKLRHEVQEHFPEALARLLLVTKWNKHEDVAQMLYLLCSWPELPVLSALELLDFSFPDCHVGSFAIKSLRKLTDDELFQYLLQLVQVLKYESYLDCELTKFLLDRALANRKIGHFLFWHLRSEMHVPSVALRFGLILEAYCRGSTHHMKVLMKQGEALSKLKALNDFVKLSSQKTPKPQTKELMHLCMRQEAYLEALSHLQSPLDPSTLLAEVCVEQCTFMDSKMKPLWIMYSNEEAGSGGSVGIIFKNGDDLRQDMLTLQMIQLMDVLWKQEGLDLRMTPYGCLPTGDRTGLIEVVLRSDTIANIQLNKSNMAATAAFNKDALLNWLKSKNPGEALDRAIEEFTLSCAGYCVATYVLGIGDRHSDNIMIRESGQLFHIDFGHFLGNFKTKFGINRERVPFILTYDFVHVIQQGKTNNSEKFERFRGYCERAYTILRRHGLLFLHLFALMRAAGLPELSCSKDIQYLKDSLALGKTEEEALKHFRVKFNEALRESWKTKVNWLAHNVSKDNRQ
Sequence of PI3-kinase p110-alpha/p85-alpha (P27986 whole entry): as the sequence (P27986 whole entry) above
Sequence of PI3-kinase p110-alpha/p85-alpha (P42336 whole entry): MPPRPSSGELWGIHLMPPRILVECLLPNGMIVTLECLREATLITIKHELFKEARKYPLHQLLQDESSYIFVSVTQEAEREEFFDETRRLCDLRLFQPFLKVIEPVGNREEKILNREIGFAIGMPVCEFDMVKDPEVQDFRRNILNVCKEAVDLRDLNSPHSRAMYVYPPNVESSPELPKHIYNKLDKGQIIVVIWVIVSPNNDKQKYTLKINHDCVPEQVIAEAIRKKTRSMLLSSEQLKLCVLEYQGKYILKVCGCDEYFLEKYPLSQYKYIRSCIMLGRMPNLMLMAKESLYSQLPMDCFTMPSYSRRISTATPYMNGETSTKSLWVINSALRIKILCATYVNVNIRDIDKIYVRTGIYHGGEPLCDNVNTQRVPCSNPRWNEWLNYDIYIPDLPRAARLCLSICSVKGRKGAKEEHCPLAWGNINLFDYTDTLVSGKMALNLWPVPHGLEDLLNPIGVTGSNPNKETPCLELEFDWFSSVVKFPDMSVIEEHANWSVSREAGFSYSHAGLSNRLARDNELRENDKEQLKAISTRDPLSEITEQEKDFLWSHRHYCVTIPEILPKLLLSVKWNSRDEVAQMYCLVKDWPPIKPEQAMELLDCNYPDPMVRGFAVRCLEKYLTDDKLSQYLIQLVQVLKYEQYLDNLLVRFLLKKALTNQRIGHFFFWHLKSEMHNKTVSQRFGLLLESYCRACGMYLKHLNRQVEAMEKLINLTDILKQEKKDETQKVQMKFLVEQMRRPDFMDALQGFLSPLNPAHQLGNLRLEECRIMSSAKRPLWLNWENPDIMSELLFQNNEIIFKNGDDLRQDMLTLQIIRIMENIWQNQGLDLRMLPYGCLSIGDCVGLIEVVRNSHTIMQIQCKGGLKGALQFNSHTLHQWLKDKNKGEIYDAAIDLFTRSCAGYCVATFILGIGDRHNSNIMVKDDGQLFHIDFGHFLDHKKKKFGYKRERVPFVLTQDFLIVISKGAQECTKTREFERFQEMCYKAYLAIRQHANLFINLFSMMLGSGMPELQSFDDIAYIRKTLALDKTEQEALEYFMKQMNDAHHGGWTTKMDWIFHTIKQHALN
T1 sequence (P42336 whole entry H1047R, canonical isoform): as the sequence (P42336 whole entry) above, with H1047R counted along it

Structure (SMILES) | pIC50 [2] | pIC50 [3] | pIC50 [4] | pIC50 [5] | pIC50 [6] | also measured
CN(C)CCCOc1cccc2c1nc(C(F)F)n2-c1nc(N2CCOCC2)nc(N2CCOCC2)n1.Cl |  |  |  |  |  | solubility [1]: 25 mg/mL
FC(F)c1nc2c(OCCN3CCOCC3)cccc2n1-c1nc(N2CCOCC2)nc(N2CCOCC2)n1 | 7.28 | 6.98 | 6.89 | 6.82 | 7.15 | 
NCCCOc1cccc2c1nc(C(F)F)n2-c1nc(N2CCOCC2)nc(N2CCOCC2)n1 | 7.55 | 7.49 | 7.55 | 7.12 | 8.05 | 
CN(C)CCCOc1cccc2c1nc(C(F)F)n2-c1nc(N2CCOCC2)nc(N2CCOCC2)n1 | 8.35 | 6.77 | 7.96 | 8.14 | 7.40 | Activity [7]: 5%; Activity [8]: Toxic; AUC(0-inf) [9]: 2.59 µM·h; Cmax [10]: 1940 nM; inhibition in vivo at 60 mg/kg [11]: 56.3%; pIC50 [12]: 7.44; half-life [13]: 93.6 min; Tmax [14]: 15 min; pIC50 [15]: 7.13
FC(F)c1nc2c(OCCCN3CCOCC3)cccc2n1-c1nc(N2CCOCC2)nc(N2CCOCC2)n1 | 7.74 | 7.22 | 7.54 | 7.12 | 7.52 | 
CN(C)CC(O)COc1cccc2c1nc(C(F)F)n2-c1nc(N2CCOCC2)nc(N2CCOCC2)n1 (stereo not given) | 7.89 | 6.48 | 7.48 | 7.52 | 6.96 | 
OC(COc1cccc2c1nc(C(F)F)n2-c1nc(N2CCOCC2)nc(N2CCOCC2)n1)CN1CCOCC1 (stereo not given) | 8.26 | 7.27 | 7.39 | 7.28 | 7.60 | 
CN(C)CCNc1cccc2c1nc(C(F)F)n2-c1nc(N2CCOCC2)nc(N2CCOCC2)n1 | 7.82 | 6.70 | 6.76 | 7.14 | 6.96 | 
NCC(=O)Nc1cccc2c1nc(C(F)F)n2-c1nc(N2CCOCC2)nc(N2CCOCC2)n1 | 7.28 | 6.85 | 6.92 | 6.13 | 7.22 | 
CN(C)CC(=O)Nc1cccc2c1nc(C(F)F)n2-c1nc(N2CCOCC2)nc(N2CCOCC2)n1 | 7.00 | 7.30 | 6.42 | 5.98 | 7.30 | 
NCCC(=O)Nc1cccc2c1nc(C(F)F)n2-c1nc(N2CCOCC2)nc(N2CCOCC2)n1 | 6.68 | 6.36 | 6.07 | 5.52 | 6.92 | 
CN(C)CCC(=O)Nc1cccc2c1nc(C(F)F)n2-c1nc(N2CCOCC2)nc(N2CCOCC2)n1 | 6.95 | 6.54 | 6.31 | 5.90 | 6.85 | 
OCC(O)COc1cccc2c1nc(C(F)F)n2-c1nc(N2CCOCC2)nc(N2CCOCC2)n1 (stereo not given) | 8.33 | 7.59 | 7.92 | 7.62 | 7.60 | 
NCCOc1cccc2c1nc(C(F)F)n2-c1nc(N2CCOCC2)nc(N2CCOCC2)n1 | 7.70 | 7.28 | 7.77 | 6.89 | 7.66 | 
CN(C)CCOc1cccc2c1nc(C(F)F)n2-c1nc(N2CCOCC2)nc(N2CCOCC2)n1 | 7.72 | 6.35 | 7.46 | 6.98 | 6.82 | 
O=C(O)COc1cccc2c1nc(C(F)F)n2-c1nc(N2CCOCC2)nc(N2CCOCC2)n1 | 7.41 | 5.07 | 7.28 | 6.56 | 5.47 | 
OCCOc1cccc2c1nc(C(F)F)n2-c1nc(N2CCOCC2)nc(N2CCOCC2)n1 | 8.59 | 7.22 | 8.28 | 7.80 | 7.22 | 
OCCCOc1cccc2c1nc(C(F)F)n2-c1nc(N2CCOCC2)nc(N2CCOCC2)n1 | 7.66 | 7.15 | 8.00 | 6.77 | 7.74 | 
Cn1c(=O)n(-c2ccc(C(C)(C)C#N)cc2)c2c3cc(-c4cnc5ccccc5c4)ccc3ncc21 [DACTOLISIB] |  |  |  |  |  | inhibition in vivo at 15 mg/kg [16]: 60.3%; Activity [17]: 5%
FC(F)c1nc2ccccc2n1-c1nc(N2CCOCC2)nc(N2CCOCC2)n1 [ZSTK-474] |  |  |  |  |  | Activity [18]: 19%; inhibition in vivo at 40 mg/kg [19]: 67.6%; Activity [20]: Toxic

Reference: ChEMBL document CHEMBL2390847, “Synthesis and biological evaluation of novel phosphatidylinositol 3-kinase inhibitors: Solubilized 4-substituted benzimidazole analogs of 2-(difluoromethyl)-1-[4,6-di(4-morpholinyl)-1,3,5-triazin-2-yl]-1H-benzimidazole (ZSTK474)” (Eur J Med Chem, 2013)
